Only some compounds are listed: those with a hit (about 2.3% of all), similar ones and a draw of the others.
TAAR1 antag: human TAAR1 antagonism; Q96RJ0; CHO RD-HGA16 TAAR1, Fluo-8 calcium fluorescence, antagonist; inhibition, % at 3 µM; 360,000 tested, 1.5% active; AID 624466;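 active = inhibition above a per-plate cutoff, the mean inhibition of test compounds on that plate plus 3 SD, cut at about 49% in these data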
Target sequence (Q96RJ0 whole entry, looked up): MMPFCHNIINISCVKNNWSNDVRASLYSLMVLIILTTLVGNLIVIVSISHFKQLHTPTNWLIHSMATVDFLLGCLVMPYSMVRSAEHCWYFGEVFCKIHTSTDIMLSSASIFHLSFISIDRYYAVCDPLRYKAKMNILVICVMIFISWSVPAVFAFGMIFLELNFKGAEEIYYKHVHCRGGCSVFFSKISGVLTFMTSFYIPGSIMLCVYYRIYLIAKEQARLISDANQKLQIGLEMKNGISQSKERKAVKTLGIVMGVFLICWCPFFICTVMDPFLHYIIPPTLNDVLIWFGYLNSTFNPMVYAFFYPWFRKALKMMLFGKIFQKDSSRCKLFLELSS
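Test system – hTAAR1-expressing CHO RD-HGA16 cells, Gα16-coupled · Reagent – β-PEA at EC80 concentration, post-compound challenge · Compound dosing – 3 µM, single point · Timing – 140 s kinetic read after compound, 140 s after agonist · Detection – Fluo-8 intracellular calcium dye fluorescence, real-time kinetic reads · Control set – DMSO and EC80 PEA controls · Repeats – n of 1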
V1aR counter: V1a receptor agonism, counter-screen for OXTR agonists. P37288. CHO-V1R cells, Fluo-8 calcium fluorescence, agonist mode; 0% DMSO, 100% 3 nM vasopressin. activation, % at 3 µM. 320,000 tested, 0.25% active;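 active = activation above the mean activation of all tested compounds plus 3 SD, per screening run, cut at about 20% in these data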;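 note: signal is peak over basal fluorescence ratio across a 100 second FLIPR read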
TAAR1 ag: human TAAR1 agonism | Q96RJ0 | CHO RD-HGA16 TAAR1, Fluo-8 calcium fluorescence; vehicle wells 0%, saturating PEA agonist 100% | activation, % at 3 µM | 360,000 tested, 0.99% active | AID 624467;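 active = activation above the mean activation of all test compounds in the run plus 3 SD, cut at about 38% in these data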
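Repeats: no replicates (n 1) | Material: CHO-derived RD-HGA16 cells with stable Gα16 and human TAAR1 | Technique: Kinetic Fluo-8 calcium fluorescence | Schedule: 17-24 h seeding, 75 min 37 °C dye, 30 min RT | Evaluation: % activation from peak over basal fluorescence ratio, DMSO-to-PEA scaled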
OXTR potentiate: potentiates the human oxytocin receptor response | activation, % at 3 µM | 320,000 tested, 0.061% active | P30559 | CHO-OTR cells, Fluo-8 calcium fluorescence, potentiator mode; 0% = oxytocin EC15, 100% = EC100;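 active = activation above that plate's cutoff, the mean activation of tested compounds plus 3 SD, cut at about 6.6% in these data, passing the limit was not always enough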
Target sequence (P30559 whole entry, looked up): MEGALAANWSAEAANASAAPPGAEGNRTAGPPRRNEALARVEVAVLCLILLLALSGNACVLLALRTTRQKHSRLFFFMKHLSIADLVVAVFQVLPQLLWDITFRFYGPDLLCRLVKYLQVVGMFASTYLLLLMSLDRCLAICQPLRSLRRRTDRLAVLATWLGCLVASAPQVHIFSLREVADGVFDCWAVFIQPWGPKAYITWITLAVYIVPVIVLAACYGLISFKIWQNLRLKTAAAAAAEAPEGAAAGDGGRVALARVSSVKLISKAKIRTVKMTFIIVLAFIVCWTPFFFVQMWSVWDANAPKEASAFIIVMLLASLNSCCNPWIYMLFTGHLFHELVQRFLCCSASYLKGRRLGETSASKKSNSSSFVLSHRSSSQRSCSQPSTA
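Replication – single well per compound, singlicate · Assay system – CHO cell line stably expressing human OTR · Timing – 6 min pre-incubation, 100 s read · Measure – normalized max/min fluorescence ratio, % activation · Doses – 3.0 µM, one dose · Detection – Fluo-8 calcium dye fluorescence · Probe or stimulus – oxytocin near EC15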
OXTR agonist: human OXTR agonism | P30559 | CHO-OTR cells, Fluo-8 calcium fluorescence; normalized: DMSO 0%, oxytocin 100% | activation, % at 3 µM | 320,000 tested, 0.32% active;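 active = activation above the mean of all tested compounds plus 3 SD, cutoff set per screening run, cut at about 20% in these data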;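 note: peak over basal fluorescence ratio from a 100 s FLIPR kinetic read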
TAAR1 ag conf: confirmation of human TAAR1 agonists; CHO RD-HGA16 TAAR1, Fluo-8 calcium fluorescence; scaled: DMSO 0%, maximal phenethylamine 100%; shares compounds with TAAR1 ag; 2,400 tested, 82% active; AID 651783; activation, % at 3 µM;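 active = activation above a cutoff set at the run's mean compound activation plus 3 SD, cut at about 39% in these data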
Ga16 nonsel ag: counter-screen for TAAR1 agonists: nonselective agonists in parental cells; AID 651787; activation, % at 3 µM; shares compounds with TAAR1 ag; CHO-Ga16 parental, Fluo-8 calcium fluorescence; normalized to maximal ATP response, DMSO zero; 2,400 tested, 50% active;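 active = activation above the run cutoff, the mean activation over all tested wells plus 3 SD, cut at about 12% in these data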
TAAR1 desens: TAAR1 response desensitization, agonist counter-screen. shares compounds with TAAR1 ag. CHO RD-HGA16 hTAAR1, Fluo-8 calcium, beta-PEA response inhibition. inhibition, % at 3 µM. 2,400 tested, 46% active. AID 651951;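 active = inhibition above the run cutoff, the mean inhibition of all test compounds plus 3 SD, cut at about 49% in these data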;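 note: beta-PEA stimulus applied at its EC80; loss of beta-PEA calcium signal after compound pretreatment read as receptor desensitization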
Ga16 antag count: nonselective Ga16 antagonism, counter-screen | shares compounds with TAAR1 ag | CHO-Ga16 ATP-induced calcium, Fluo-8 fluorescence | inhibition, % at 3 µM | 2,400 tested, 39% active | AID 651952;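 active = inhibition above the plate's mean compound inhibition plus 3 SD, computed per plate, cut at about 22% in these data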
Hits are given with their value; i = inactive; nt = no result given.

SMILES	TAAR1 antag	V1aR counter	TAAR1 ag	OXTR potentiate	OXTR agonist	TAAR1 ag conf	Ga16 nonsel ag	TAAR1 desens	Ga16 antag count
O=C(O)c1ccc(-c2ccc(/C=N/Nc3ccc([N+](=O)[O-])cc3)o2)cc1	82	65	131	i	51	86	66	88	70
CCN1C(=O)C(=O)N(CC(=O)c2[nH]c(C)c(C(C)=O)c2C)C1=O	i	i	i	i	i	nt	nt	nt	nt
CCOc1ccc2nc(SCC(=O)NCc3ccc(OC)c(OC)c3)[nH]c2c1	i	i	i	i	i	nt	nt	nt	nt
Cc1ccccc1Nc1nc(N)nc(COC(=O)c2cccc(S(=O)(=O)N(C)C)c2)n1	i	i	i	i	i	nt	nt	nt	nt
COc1cc(OC)c2c(=O)c3c(C(=O)O)c(O)ccc3oc2c1	i	nt	i	nt	nt	nt	nt	nt	nt
Cc1c(NC(=O)COC(=O)CCc2c[nH]c3ccccc23)c(=O)n(-c2ccccc2)n1C	i	i	i	i	i	nt	nt	nt	nt
COc1cc(C(=O)NC(=S)N(C)Cc2ccccc2)cc(OC)c1OC	i	i	i	i	i	nt	nt	nt	nt
COc1ccc(OCC(=O)NNC(=S)NC(=O)c2ccc(Br)o2)cc1	i	i	55	i	i	i	18	i	i
CC(=O)Nc1cccc(NC(=O)C(=O)NCC(c2ccco2)N2CCc3ccccc3C2)c1 (centres undefined)	i	i	57	i	i	63	i	54	31
Cc1ccc(NN2C(=O)C=C(c3ccccc3)C2=O)cc1	i	nt	52	nt	nt	i	20	i	44
Cc1cc2c(cc1S(=O)(=O)CCC(=O)NC1CCCCC1C)OCC(=O)N2 (centres undefined)	i	i	i	i	i	nt	nt	nt	nt
COc1ccccc1C/C(N)=N/OC(=O)COc1cccc2ccccc12	i	i	i	i	i	nt	nt	nt	nt
Cn1c(N/N=C/c2cccs2)cc(=O)n(C)c1=O	i	i	45	i	i	62	i	i	i
C[C@H](O)[C@@H]1CN2CCc3c([nH]c4c(-c5ccccc5)cccc34)[C@@H]2C[C@@H]1N(C)C(=S)NCCc1ccccc1	61	nt	85	nt	nt	i	i	i	i
CNc1nc(N)c([N+](=O)[O-])c(Nc2ccccc2OC)n1	i	i	56	i	i	80	13	i	i
C[C@@H]1CN([C@@H](C)CO)C(=O)CCCn2cc(nn2)CO[C@H]1CN(C)C(=O)Nc1ccc(C(C)(C)C)cc1	i	nt	i	nt	nt	nt	nt	nt	nt
Cc1c(NC(=O)COC(=O)/C=C/c2cccc(Br)c2)c(=O)n(-c2ccccc2)n1C	i	i	i	i	i	nt	nt	nt	nt
CN(C)S(=O)(=O)c1cccc(CNCC2COc3ccccc3O2)c1 (centres undefined)	i	i	59	i	i	88	21	i	i
N#C/C(=C/c1ccc(N2CCCCC2)o1)C(=O)Nc1ccc(Cl)cc1	109	225	312	i	197	127	166	96	92
COc1ccc(C(=O)NCCS(=O)(=O)NCc2ccc(F)cc2)cc1	i	i	i	i	i	nt	nt	nt	nt
CC(=O)Nc1cc(NC(C)=O)cc(C(=O)OC(C)C(=O)Nc2ccc(S(=O)(=O)N3CCCC3)cc2)c1 (centres undefined)	i	i	i	i	i	nt	nt	nt	nt
O=C(NCc1ccc2c(c1)OCO2)C(=O)NC1CCCCC1	i	i	i	i	i	nt	nt	nt	nt
CCOC(=O)C(C)Sc1nc2c(c(-c3cccs3)c1C#N)CCC2 (centres undefined)	i	i	i	i	i	nt	nt	nt	nt
COc1ccc(NC(=O)CSc2ccc3ccccc3c2)cc1S(=O)(=O)N1CCCCC1	i	i	i	i	i	nt	nt	nt	nt
COc1ccccc1OCc1ccc(C(=O)Nc2ccccc2)cc1	57	i	63	i	i	46	27	60	37
SMILES	TAAR1 antag	V1aR counter	TAAR1 ag	OXTR potentiate	OXTR agonist	TAAR1 ag conf	Ga16 nonsel ag	TAAR1 desens	Ga16 antag count
COC(=O)[C@@]12C[C@@H](CC(=O)NCCc3ccccc3OC)C(=O)N(Cc3ccc4c(c3)OCO4)C1=CCC(C)(C)C2	51	nt	61	nt	nt	100	i	58	i
COc1ccc(-c2cc(C3CCN(Cc4ccc([N+](=O)[O-])cc4)CC3)[nH]n2)cc1	i	i	48	i	i	40	18	i	i
O=C(O)C1CCCCC1C(=O)NCCCc1ccccc1 (centres undefined)	i	i	68	i	i	50	i	i	i
COc1ccc(CC(N)c2csc(NC(=O)c3cc(C(C)(C)C)oc3C)n2)cc1 (centres undefined)	i	nt	48	nt	nt	i	30	i	51
C#CCOCCOCCOCCNc1nc(N2CCOCC2)nc(N2CCN(C(=O)[C@H](C)n3cc(CCCN=C(N)N)nn3)CC2)n1	i	i	i	i	i	nt	nt	nt	nt
NC(=O)c1cc(-c2csc(NCCc3ccccc3)n2)ccc1O	i	i	49	i	i	46	i	i	i
CCn1cnc2c(Nc3cc(F)cc(F)c3)nc(C#N)nc21	i	i	i	i	i	nt	nt	nt	nt
COc1ccc(C(=O)N2CCOC2CNC(=O)C(=O)NCc2ccc(Cl)cc2)cc1 (centres undefined)	i	i	i	i	i	nt	nt	nt	nt
CCOc1ccc(NC(=O)CN(C)C(=O)c2cn(-c3ccccc3)nc2-c2cccs2)cc1OCC	i	nt	i	nt	nt	nt	nt	nt	nt
O=C1CCN(C(=O)c2ccccc2)c2ccccc21	i	nt	i	nt	nt	nt	nt	nt	nt
CC1=C(C(=O)N(C)C)CC(CC(=O)NCCc2ccccn2)C(=O)N1CCCN1CCCC1=O (centres undefined)	i	nt	49	nt	nt	44	i	i	i
O=C(CSc1n[nH]c(-c2ccncc2)n1)Nc1ccc(Cl)c(Cl)c1	i	i	102	i	i	66	60	i	22
O=C(Cc1cccs1)N[C@@H]1c2ccccc2CC[C@H]1OCc1ccccc1	i	nt	i	nt	nt	nt	nt	nt	nt
C=CCN=C1SC(C)(C)C(=O)N1S(=O)(=O)c1ccc(C)cc1	i	i	i	i	i	nt	nt	nt	nt
COc1ccc(CC(N)c2csc(NC(=O)CCc3ccccc3)n2)cc1 (centres undefined)	59	nt	62	nt	nt	i	28	i	37
COc1cccc(O)c1CN1CCC(C(=O)Nc2ccc(-c3cccc(C)c3)cc2)CC1	i	i	52.9	i	i	i	17.6	i	36.8
N/C(Cc1cccc2ccccc12)=N\OC(=O)c1ccc(Br)o1	i	nt	91	nt	nt	89	i	80	i
CCOc1ccc(-c2c(C(=O)N/N=C/c3ccc(OC)cc3)nnn2-c2nonc2N)cc1	i	27	51	i	37	47	23	i	i

Bioassay records as filed in PubChem.
